ChEMBL document CHEMBL2413053, “3'-Oxo-, amino-, thio- and sulfone-acetic acid modified thymidines: effect of increased acidity on ribonuclease A inhibition” (Bioorg Med Chem, 2013)
The source made the active and inactive calls. The calls are words filed in the database; no cut-off is given here.

How the values were obtained:
Ribonuclease pancreatic = target: T1, Ribonuclease pancreatic (Bos taurus, UniProt P61823); assay: Reversible competitive inhibition of bovine pancreatic RNase A using 2',3'-cCMP as substrate by Lineweaver-Burk plot analysis
T1 sequence (P61823 whole entry): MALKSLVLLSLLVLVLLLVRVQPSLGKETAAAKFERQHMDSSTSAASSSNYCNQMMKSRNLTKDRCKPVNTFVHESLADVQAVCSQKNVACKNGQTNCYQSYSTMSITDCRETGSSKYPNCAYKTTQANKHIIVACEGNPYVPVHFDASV
Method in brief: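 Spectrophotometric RNase A assay in 0.1 M Mes–NaOH, pH 6.0, with 0.1 M NaCl, using 2',3'-cCMP as substrate at varied concentrations. Two fixed inhibitor concentrations were run plus a no-inhibitor set. Ki was derived from initial velocities by Lineweaver–Burk analysis.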

[1] = target: T2, Ribonuclease pancreatic (Bos taurus) (UniProt P61823); assay: Inhibition of bovine pancreatic RNase A assessed as degradation of tRNA at 0.07 to 0.20 mM incubated for 3 hrs prior to tRNA addition measured after 30 mins by agarose gel electrophoresis
T2 sequence (whole entry): T1 sequence (P61823 whole entry)
Method in brief: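 RNase A (1.51 μM stock) preincubated 3 h with compound at 0.07, 0.14 and 0.20 mM in 100 μL. Aliquot then mixed 1:1 with tRNA (5.0 mg/mL, freshly dissolved in RNase-free water) and held 30 min. Sample buffer with glycerol and bromophenol blue was added. Run on 1.1% agarose gel in 0.04 M TAE, pH 8.0. Residual tRNA seen by ethidium bromide staining under UV.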

[2] = target: T2, Ribonuclease pancreatic (Bos taurus); assay: Inhibition of bovine pancreatic RNase A assessed as degradation of tRNA at 0.35 mM incubated for 2 hrs prior to tRNA addition measured after 30 mins by precipitation assay
Method in brief: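 RNase A (1.31 μM) preincubated with compound (0.35 mM) 2 h at 37 °C; aliquot then mixed with tRNA (5 mg/mL) in Tris–HCl pH 7.5 with 5 mM EDTA and 0.5 mg/mL HSA, 30 min at 25 °C. Quenched with ice-cold 1.14 M perchloric acid/6 mM uranyl acetate, 30 min on ice, centrifuged; diluted supernatant A260 compared with control.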

[3] = target: T2, Ribonuclease pancreatic (Bos taurus); settings: 0.05 to 0.24 mM
[4] = target: T2, Ribonuclease pancreatic (Bos taurus); assay: Inhibition of bovine pancreatic RNase A assessed as degradation of tRNA at 0.06 to 0.24 mM incubated for 3 hrs prior to tRNA addition measured after 30 mins by agarose gel electrophoresis
Method in brief: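 RNase A (1.26 μM stock) preincubated 3 h with compound at 0.06, 0.12, 0.18 and 0.24 mM in 100 μL. Aliquot then mixed with tRNA (5.0 mg/mL, freshly dissolved in RNase-free water) for 30 min. Run on 1.1% agarose gel in 0.04 M TAE, pH 8.0. Residual tRNA visualized by ethidium bromide staining under UV.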

[5] = target: T2, Ribonuclease pancreatic (Bos taurus); settings: 0.05 to 0.20 mM

Row | Compound | Ki (Ribonuclease pancreatic) | inhibition [1] | inhibition [2] | inhibition [3] | inhibition [4] | inhibition [5]
1 | Cc1cn([C@H]2C[C@H](NCC(=O)O)[C@@H](CO)O2)c(=O)[nH]c1=O | 186 µM | Active | 19% | – | – | –
2 | COC(=O)CS(=O)(=O)C[C@H]1O[C@@H](n2cc(C)c(=O)[nH]c2=O)C[C@@H]1O | 202 µM | Active | 14% | – | – | –
3 | Cc1cn([C@H]2C[C@H](OCC(=O)O)[C@@H](CO)O2)c(=O)[nH]c1=O | 267 µM | Active | 13% | – | – | –
4 | COC(=O)CSC[C@H]1O[C@@H](n2cc(C)c(=O)[nH]c2=O)C[C@H]1SCC(=O)OC | – | Active | 5% | – | – | –
5 | CCOC(=O)CN[C@H]1C[C@H](n2cc(C)c(=O)[nH]c2=O)O[C@@H]1CO | 504 µM | Active | 7% | – | – | –
6 | COC(=O)CS(=O)(=O)C[C@H]1O[C@@H](n2cc(C)c(=O)[nH]c2=O)C[C@@H]1S(=O)(=O)CC(=O)OC | 267 µM | Active | 15% | – | – | –
7 | COC(=O)CS[C@H]1C[C@H](n2cc(C)c(=O)[nH]c2=O)O[C@@H]1CO | 757 µM | Active | 3% | – | – | –
8 | COC(=O)CS(=O)(=O)C[C@H]1O[C@@H](n2cc(C)c(=O)[nH]c2=O)C[C@H]1S(=O)(=O)CC(=O)OC | 242 µM | Active | 12% | – | – | –

Results, then the molecule that gave them:

Row | Ki (Ribonuclease pancreatic) | inhibition [1] | inhibition [2] | inhibition [3] | inhibition [4] | inhibition [5] | Compound
9 | 39 µM | – | 33% | Active | – | – | Cc1cn([C@H]2C[C@@H](S(=O)(=O)CC(=O)O)[C@@H](CS(=O)(=O)CC(=O)O)O2)c(=O)[nH]c1=O
10 | 169 µM | Active | 17% | – | – | – | Cc1cn([C@H]2C[C@H](SCC(=O)O)[C@@H](CO)O2)c(=O)[nH]c1=O
11 | 95 µM | – | 22% | – | Active | – | Cc1cn([C@H]2C[C@H](O)[C@@H](CS(=O)(=O)CC(=O)O)O2)c(=O)[nH]c1=O
12 | 88 µM | – | 25% | – | Active | – | Cc1cn([C@H]2C[C@H](S(=O)(=O)CC(=O)O)[C@@H](CO)O2)c(=O)[nH]c1=O
13 | 140 µM | Active | 18% | – | – | – | COC(=O)CS(=O)(=O)[C@H]1C[C@H](n2cc(C)c(=O)[nH]c2=O)O[C@@H]1CO
14 | 93 µM | – | 18% | – | Active | – | Cc1cn([C@H]2C[C@H](SCC(=O)O)[C@@H](CSCC(=O)O)O2)c(=O)[nH]c1=O
15 | 108 µM | – | 16% | – | – | – | Cc1cn([C@H]2C[C@@H](SCC(=O)O)[C@@H](CSCC(=O)O)O2)c(=O)[nH]c1=O
16 | 25 µM | – | 35% | – | – | Active | Cc1cn([C@H]2C[C@H](S(=O)(=O)CC(=O)O)[C@@H](CS(=O)(=O)CC(=O)O)O2)c(=O)[nH]c1=O
